Reference: ChEMBL document CHEMBL1125389, “Synthesis and use of 3-amino-4-phenyl-2-piperidones and 4-amino-2-benzazepin-3-ones as conformationally restricted phenylalanine isosteres in renin inhibitors” (J Med Chem, 1992)

Molecular target: T1, Renin (Homo sapiens, UniProt P00797)
T1 sequence (P00797 whole entry): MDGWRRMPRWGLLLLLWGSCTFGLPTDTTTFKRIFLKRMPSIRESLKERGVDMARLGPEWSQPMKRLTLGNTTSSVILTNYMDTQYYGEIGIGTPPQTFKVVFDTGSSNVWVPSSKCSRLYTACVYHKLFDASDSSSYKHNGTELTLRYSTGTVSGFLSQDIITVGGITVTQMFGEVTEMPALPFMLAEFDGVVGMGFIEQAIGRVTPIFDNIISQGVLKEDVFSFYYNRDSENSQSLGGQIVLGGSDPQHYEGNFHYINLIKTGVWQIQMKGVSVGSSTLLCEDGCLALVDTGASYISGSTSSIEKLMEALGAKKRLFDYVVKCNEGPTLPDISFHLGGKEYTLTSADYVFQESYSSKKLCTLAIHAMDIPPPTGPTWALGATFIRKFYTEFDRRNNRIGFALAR
Test: Compound was evaluated for the inhibition of human plasma renin at pH 7.4
Type: cell-free
Outline: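 Human plasma renin activity measured by radioimmunoassay of generated angiotensin I, run in phosphate buffer at pH 7.4 and 37 °C. IC50 is the mean of three determinations.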

Structure (SMILES) | IC50 [nM]
CCCCNC(=O)[C@@H](C[C@H](O)[C@H](CC1CCCCC1)NC(=O)[C@H](CCCC)N1Cc2ccccc2C[C@H](NC(=O)OC(C)(C)C)C1=O)C(C)C | 1730
CCCCNC(=O)[C@@H](C[C@H](O)[C@H](CC1CCCCC1)NC(=O)[C@H](CCCC)N1Cc2ccccc2C[C@H](NC(C)=O)C1=O)C(C)C | 210
CCCCNC(=O)[C@@H](C[C@H](O)[C@H](CC1CCCCC1)NC(=O)[C@H](CCCC)N1CC[C@@H](c2ccccc2)[C@H](NC(=O)OC(C)(C)C)C1=O)C(C)C | 5910
CCCCNC(=O)[C@@H](C[C@H](O)[C@H](CC1CCCCC1)NC(=O)[C@H](CCCC)N1Cc2ccccc2C[C@H](N2C(=O)c3ccccc3C2=O)C1=O)C(C)C | > 20000
CCCCNC(=O)[C@@H](C[C@H](O)[C@H](CC1CCCCC1)NC(=O)[C@H](CCCC)N1CC[C@H](c2ccccc2)[C@H](NC(=O)OC(C)(C)C)C1=O)C(C)C | 134
CCCCNC(=O)[C@@H](C[C@H](O)[C@H](CC1CCCCC1)NC(=O)[C@H](CCCC)N1Cc2ccccc2C[C@H](N)C1=O)C(C)C | 2040

More lines, now with the values ahead:

IC50 [nM] | Structure (SMILES)
2.1 | CCCCNC(=O)[C@@H](C[C@H](O)[C@H](CC1CCCCC1)NC(=O)[C@H](CCCC)NC(=O)C(Cc1ccccc1)NC(=O)OC(C)(C)C)C(C)C (stereo not given in full)
21 | CCCCNC(=O)[C@@H](C[C@H](O)[C@H](CC1CCCCC1)NC(=O)[C@H](CCCC)N1CC[C@H](c2ccccc2)[C@H](NC(C)=O)C1=O)C(C)C
0.84 | CCCCNC(=O)[C@@H](C[C@H](O)[C@H](CC1CCCCC1)NC(=O)[C@H](CCCC)NC(=O)C(Cc1ccccc1)NC(C)=O)C(C)C (stereo not given in full)
87 | CCCCNC(=O)[C@@H](C[C@H](O)[C@H](CC1CCCCC1)NC(=O)[C@H](CCCC)NC(=O)C(Cc1ccccc1)N1C(=O)c2ccccc2C1=O)C(C)C (stereo not given in full)
